Assay results of several laboratories.
Lines come from different studies, so protocols differ.
Medium: plasma

C=CCn1c(=O)c2cnc(Nc3ccc(N4CCN(C)CC4)cc3)nc2n1-c1ccc2c(n1)[C@@](O)(CC)CC2
Cmax (rat; oral; 60 mg/kg): 4000 nM

CCCCCCCCCC(=O)N[C@@H](Cc1c[nH]c2ccccc12)C(=O)N[C@H](CC(N)=O)C(=O)N[C@@H](CC(=O)O)C(=O)N[C@@H]1C(=O)NCC(=O)N[C@@H](CCCN)C(=O)N[C@@H](CC(=O)O)C(=O)N[C@H](C)C(=O)N[C@@H](CC(=O)O)C(=O)NCC(=O)N[C@H](CO)C(=O)N[C@@H]([C@H](C)CC(=O)O)C(=O)N[C@@H](CC(=O)c2ccccc2N)C(=O)O[C@@H]1C
Cmax (male Wistar rat; subcutaneous; 125 mg/kg; single dose): 205000 ng/mL

CC[C@H](C)[C@H](NC(=O)[C@@H]1CCCN1C(=O)CNC(=O)[C@H](Cc1ccccc1)NC(=O)[C@H](CC(N)=O)NC(=O)[C@H](CC(N)=O)NC(=O)[C@H](CO)NC(=O)[C@H](CO)NC(=O)[C@H](Cc1c[nH]cn1)NC(=O)[C@H](CCCNC(=N)N)NC(=O)[C@H](CC(C)C)NC(=O)[C@H](Cc1ccccc1)NC(=O)[C@H](CCC(=O)O)NC(=O)[C@H](C)NC(=O)[C@H](CC(C)C)NC(=O)[C@H](CCCNC(=N)N)NC(=O)[C@H](CCC(N)=O)NC(=O)[C@@H](NC(=O)[C@H](C)NC(=O)[C@@H]1CSSC[C@H](NC(=O)[C@H](CCCCN)NC(=O)CC[C@H](NC(=O)CCCCCCCCCCCCCCCCCCC(=O)O)C(=O)O)C(=O)N[C@@H](CC(N)=O)C(=O)N[C@@H]([C@@H](C)O)C(=O)N[C@@H](C)C(=O)N[C@@H]([C@@H](C)O)C(=O)N1)[C@@H](C)O)C(=O)N[C@@H](CC(C)C)C(=O)N1CCC[C@H]1C(=O)N1CCC[C@H]1C(=O)N[C@H](C(=O)N[C@@H](CC(N)=O)C(=O)N[C@H](C(=O)NCC(=O)N[C@@H](CO)C(=O)N[C@@H](CC(N)=O)C(=O)N[C@H](C(=O)N1CCC[C@H]1C(N)=O)[C@@H](C)O)C(C)C)[C@@H](C)O
Cmax (male Sprague-Dawley rat; subcutaneous; 30 nmol/kg; single dose): 98.8 nM

COc1cc(-c2cc(C(C)=O)n3ccccc23)c(OC)cc1Cn1ccnc1
Cmax (male Sprague-Dawley rat; intravenous; 5 mg/kg): 4120 ng/mL

C[C@@]12C[C@@]3(O)O[C@@H](O1)[C@]1(COC(=O)c4ccccc4)[C@H]3C[C@@]12O[C@@H]1O[C@H](CO)[C@@H](O)[C@H](O)[C@H]1O
Cmax (male Sprague-Dawley rat; oral; 80 mg/kg): 1.13 ng/mL

COc1ccc(N(Cc2csc(-c3ccccc3)n2)C(=O)CCCCCC(=O)NO)cc1
Cmax (female Sprague-Dawley rat; intravenous; 5 mg/kg): 150 ng/mL

O=C1CCC(N2Cc3cc(C4CCN(Cc5ccccc5)CC4)ccc3C2=O)C(=O)N1 (centres unmarked)
Cmax (male Sprague-Dawley rat; oral; 3 mg/kg): 72.7 ng/mL

[2H]C([2H])([2H])NC(=O)c1cc(Oc2ccc(NC(=O)Nc3ccc(Cl)c(C(F)(F)F)c3)cc2)ccn1
Cmax (rat; oral; 40 mg/kg; single dose): 7420 ng/mL

CCOc1c([C@H](C)n2nc(C)c3c(N)ncnc32)cc(Cl)c(F)c1[C@@H]1CNC(=O)C1
Cmax (male Sprague-Dawley rat; oral; 2 mg/kg; single dose): 666 ng/mL

C[C@H]1[C@@H](O)O[C@@H]2O[C@@]3(C)CC[C@H]4[C@H](C)CC[C@@H]1[C@@]24OO3
Cmax (male Sprague-Dawley rat; oral; 10 mg/kg): 169 ng/mL

Nc1ccn([C@@H]2O[C@H](CO)[C@@H](O)C2(F)F)c(=O)n1
Cmax (male Sprague-Dawley rat; intraperitoneal; 5 mg/kg): 12500 ng/mL

CNC(=O)c1cc(Oc2ccc(NC(=O)Nc3ccc(Cl)c(C(F)(F)F)c3)cc2)ccn1
Cmax (male Sprague-Dawley rat; oral; 100 mg/kg; single dose): 956 ng/mL

COc1nc(-c2cccc(-c3ccccc3)c2C)ccc1CNCCNC(=O)CCCCCCCCCCC(=O)N1CCN(CCNC(=O)c2cc3c(=O)n4cccc(C)c4nc3n(CCc3cccs3)c2=N)CC1
Cmax (male Sprague-Dawley rat; intravenous; 2 mg/kg): 1800 ng/mL

CONC(=O)c1cccc2c1cc(C)n2-c1nc2c(c(NCc3ccccc3)n1)CCCN2
Cmax (male Sprague-Dawley rat; intravenous; 1 mg/kg; single dose): 28.2 ng/mL

C=CC(=O)N1CCC([C@@H]2CCNc3c(C(N)=O)c(-c4ccc(Oc5ccccc5)cc4)nn32)CC1
Cmax (Sprague-Dawley rat; oral; 16 mg/kg): 426 ng/mL

CCCCC(=O)Nc1ccc(-c2ccc3ncn(CCC)c(=O)c3c2)cn1
Cmax (male rat; oral; 10 mg/kg): 966 ng/mL

C[C@H]1Oc2cc(cnc2N)-c2c(nn(C)c2C#N)CN(C)C(=O)c2ccc(F)cc21
Cmax (Sprague-Dawley rat; intravenous; 1 mg/kg; single dose): 2250 ng/mL
